Experimental data from ChEMBL document CHEMBL5712918, “Targeting methyltransferase PRMT5 retards the carcinogenesis and metastasis of HNSCC via epigenetically inhibiting Twist1 transcription” (Neoplasia, 2020).
Activity calls are given as the source filed them. No cut-off for these calls is given here.

Legend:
[1] = Toxicity in BALB/c nude mouse xenografted with human tongue squamous carcinoma cells assessed as effect on kidney morphology at 30 mg/kg; format: organism-based; settings: in vivo
[2] = Toxicity in BALB/c nude mouse xenografted with human HSC6 cells assessed as effect on body weight at 15 to 30 mg/kg; format: organism-based; settings: in vivo, dose 15-30 mg/kg
How it was run: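 Subcutaneous xenograft in 4-week-old BALB/c nude mice given 6 × 10^7 HSC6 cells into the back. Groups were control, 15 mg/kg and 30 mg/kg. Body weight was monitored and major organs were examined for toxicity.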

[3] = test system: HSC-6; experiment: Antitumor activity against human HSC-6 cells xenografted in BALB/c nude mouse model of orthotopic tumor assessed as as reduction in distant metastasis in kidney at 30 mg/kg by H and E analysis; format: functional, organism-based
[4] = Toxicity in BALB/c nude mouse xenografted with human HSC6 cells of orthotopic tumor assessed as effect on body weight at 30 mg/kg; format: organism-based; settings: in vivo
How it was run: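 Orthotopic model: 5 × 10^5 HSC6 cells injected submucosally into the tongue of 4-week-old BALB/c nude mice. Control vs 30 mg/kg (n = 12 each). Body weight was followed, and cervical lymph nodes were stained with pan-cytokeratin.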

[5] = test system: HSC-6; experiment: Antitumor activity against human HSC-6 cells xenografted in BALB/c nude mouse assessed as as reduction in lymphnode metastasis at 30 mg/kg by H and E analysis; format: functional, organism-based
[6] = test system: Rattus norvegicus; experiment: Antitumor activity against 4-Nitroquinoline-1-Oxide induced cancer Sprague-Dawley rat carcinogenic model assessed as cancer area of tongue tissue at 30 mg/kg, iv administered on week 12 and measured on week 22 (reference value: 80%); format: functional; settings: time 10 weeks
[7] = test system: Rattus norvegicus; experiment: Antitumor activity against 4-Nitroquinoline-1-Oxide induced cancer Sprague-Dawley rat carcinogenic model assessed as dysplasia area of tongue tissue at 30 mg/kg, iv administered on week 12 and measured on week 22 (reference value: 13.3%); format: functional; settings: time 10 weeks
[8] = target: Protein arginine N-methyltransferase 5 (Homo sapiens) (UniProt O14744); experiment: Inhibition of PRMT5 in human HSC-6 cells assessed as reduction in Twist1 mRNA expression at 10 uM incubated for 4 days by RT-qPCR analysis; format: cell-based; settings: time 4.0 day
How it was run: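 HSC6 or SCC25 cells exposed to 10 μM for 4 days. Twist1 mRNA measured by quantitative RT-PCR. Mean ± SD of three independent experiments, Student's t test.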

[9] = test system: SCC-25; experiment: Antimigratory activity against human SCC-25 cells assessed as reduction in cell migration after 48 hrs incubated for 48 hrs by transwell assay; format: functional, cell-based
[10] = test system: HSC-6; experiment: Anti-invasive activity against human HSC-6 cells assessed as reduction in cell invasion after 48 hrs incubated for 48 hrs by transwell assay; format: functional, cell-based
[11] = test system: Rattus norvegicus; experiment: Antitumor activity against 4-Nitroquinoline-1-Oxide induced cancer Sprague-Dawley rat carcinogenic model assessed as reduction in lesion area of tongue tissue at 30 mg/kg, iv administered on week 12 and measured on week 22; format: functional, organism-based; settings: time 10.0 weeks
[12] = test system: Rattus norvegicus; experiment: Antitumor activity against 4-Nitroquinoline-1-Oxide induced cancer Sprague-Dawley rat carcinogenic model assessed as normal area of tongue tissue at 30 mg/kg, iv administered on week 12 and measured on week 22 (reference value: 6.7%); format: functional; settings: time 10 weeks
[13] = test system: Squamous carcinoma cell line; experiment: Antitumor activity against human squamous carcinoma cells in BALB/c nude PDX xenograft mouse assessed as tumor volume at 30 mg/kg; format: functional, organism-based
How it was run: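 PDX: tongue squamous carcinoma tissue minced into 1∼2 mm3 pieces and passaged in BALB/c nude mice. P2 tissue implanted subcutaneously into 4-week-old mice, randomised at 50 mm3 tumour size to control or 30 mg/kg (n = 6 each). Volume change followed, and Ki-67 IHC quantified. Mean ± SD, Student's t test.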

[14] = target: Protein arginine N-methyltransferase 5 (Homo sapiens) (UniProt O14744); experiment: Inhibition of PRMT5 in human HSC-6 cells assessed as increase in E-cadherin protein expression level at 10 uM incubated for 4 days by western blot analysis; format: cell-based; settings: time 4.0 day
How it was run: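 HSC6 or SCC25 cells treated with 10 μM for 4 days. E-cadherin, N-cadherin and Twist1 proteins detected by immunoblot.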

[15] = target: Protein arginine N-methyltransferase 5 (Homo sapiens) (UniProt O14744); experiment: Inhibition of PRMT5 in human HSC-6 cells over expressing Twist1 assessed as decrease in E-cadherin protein level at 10 uM incubated for 4 days by immunoblot analysis; format: cell-based; settings: time 4.0 day
How it was run: (§1)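 HSC6 cells stably overexpressing Flag-Twist1, with or without 10 μM for 4 days. Twist1, N-cadherin and E-cadherin proteins detected by immunoblot.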

[16] = target: Protein arginine N-methyltransferase 5 (Homo sapiens) (UniProt O14744); experiment: Inhibition of PRMT5 in human HSC-6 cells over expressing Twist1 assessed as increase in N-cadherin protein level at 10 uM incubated for 4 days by immunoblot analysis; format: cell-based; settings: time 4.0 day; how it was run: as §1
[17] = test system: HSC-6; experiment: Antimigratory activity against human HSC-6 cells assessed as reduction in cell migration at 10 uM for 4 days by transwell assay; format: functional, cell-based; settings: time 4.0 day
How it was run: (§2)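 Transwell migration and invasion with 8-μm pore inserts. HSC6 or SCC25 cells, including lines stably overexpressing Flag-Twist1, treated at 10 μM for 4 days. Mean ± SD of three independent experiments, one-way ANOVA.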

[18] = test system: SCC-25; experiment: Anti-invasive activity against human SCC-25 cells assessed as reduction in cell invasion at 10 uM for 4 days by transwell assay; format: functional, cell-based; settings: time 4.0 day; how it was run: as §2
[19] = target: Protein arginine N-methyltransferase 5 (Homo sapiens) (UniProt O14744); experiment: Inhibition of PRMT5 in human SCC-25 cells assessed as reduction in H4R3me2 protein expression at 10 uM incubated for 4 days by western blot analysis; format: cell-based; settings: time 4.0 day
[20] = target: Protein arginine N-methyltransferase 5 (Homo sapiens) (UniProt O14744); experiment: Inhibition of PRMT5 in human HSC-6 cells assessed as reduction in H3R8me2 protein expression at 10 uM incubated for 4 days by western blot analysis; format: cell-based; settings: time 4.0 day
[21] = target: Protein arginine N-methyltransferase 5 (Homo sapiens) (UniProt O14744); experiment: Inhibition of PRMT5 in human HSC-6 cells assessed as reduction in H3R2me2 enrichment in Twist1 promoter region at 10 uM incubated for 4 days by Chip-qPCR analysis; format: cell-based; settings: time 4.0 day
How it was run: (§3)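 ChIP-qPCR at the Twist1 promoter after 4 days at 10 μM in HSC6 or SCC25 cells. Antibody ratios: H3R2me2s 1:100, H4R3me2s 1:100, WDR5 1:50, Set1 1:50; ChIP assay kit protocol. Mean ± SD of three independent experiments, Student's t test.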

[22] = target: Protein arginine N-methyltransferase 5 (Homo sapiens) (UniProt O14744); experiment: Inhibition of PRMT5 in human HSC-6 cells assessed as reduction in set1 occupancy in Twist1 promoter region at 10 uM incubated for 4 days by Chip-qPCR analysis; format: cell-based; settings: time 4.0 day; how it was run: as §3
[23] = target: Protein arginine N-methyltransferase 5 (Homo sapiens) (UniProt O14744); experiment: Inhibition of PRMT5 in human SCC-25 cells assessed as reduction in set1 occupancy in Twist1 promoter region at 10 uM incubated for 4 days by Chip-qPCR analysis; format: cell-based; settings: time 4.0 day
How it was run: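 SCC25 cells exposed to inhibitor at 10 μM for 4 days. ChIP used a commercial kit with anti-WDR5 or anti-Set1 (1:50), and binding at the Twist1 promoter was quantified by qPCR. Mean ± SD of three independent experiments, Student's t test.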

[24] = test system: HSC-6; experiment: Antitumor activity against human HSC-6 cells xenografted in BALB/c nude mouse assessed as reduction in tumor volume at 15 to 30 mg/kg; settings: dose 15-30 mg/kg
[25] = target: Protein arginine N-methyltransferase 5 (Homo sapiens) (UniProt O14744); experiment: Inhibition of PRMT5 in human HSC-6 cells assessed as increase in E-cadherin protein expression level at 10 uM incubated for 4 days by western blot analysis; settings: time 4.0 day

Protein arginine N-methyltransferase 5 (Homo sapiens), sequence (O14744 whole entry): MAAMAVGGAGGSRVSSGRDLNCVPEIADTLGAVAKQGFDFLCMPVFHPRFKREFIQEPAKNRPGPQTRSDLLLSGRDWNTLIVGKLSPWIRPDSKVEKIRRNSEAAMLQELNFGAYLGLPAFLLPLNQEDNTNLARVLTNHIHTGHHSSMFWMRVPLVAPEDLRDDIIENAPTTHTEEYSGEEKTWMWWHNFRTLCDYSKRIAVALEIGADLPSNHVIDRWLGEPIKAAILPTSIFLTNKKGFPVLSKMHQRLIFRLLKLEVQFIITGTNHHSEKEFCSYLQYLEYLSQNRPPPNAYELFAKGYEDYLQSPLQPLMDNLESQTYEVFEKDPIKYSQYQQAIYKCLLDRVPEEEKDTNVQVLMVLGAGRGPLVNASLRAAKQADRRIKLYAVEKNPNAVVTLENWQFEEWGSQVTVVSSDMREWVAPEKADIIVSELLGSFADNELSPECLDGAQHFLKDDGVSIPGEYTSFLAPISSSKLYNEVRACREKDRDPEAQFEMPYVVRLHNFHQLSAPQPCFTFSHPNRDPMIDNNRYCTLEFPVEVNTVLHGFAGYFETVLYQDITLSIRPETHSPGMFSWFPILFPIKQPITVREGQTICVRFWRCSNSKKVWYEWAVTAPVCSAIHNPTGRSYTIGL

inhibition [8]: Active
inhibition [14]: Active
inhibition [15]: inactive
inhibition [16]: inactive
inhibition [19]: Active
inhibition [20]: Active
inhibition [21]: Active
inhibition [22]: Active
inhibition [23]: Active
inhibition [25]: Active
Structure (SMILES): O=C(NC[C@H](O)CN1CCc2ccccc2C1)c1cc(NC2COC2)ncn1
Activity [1]: Non-Toxic
Activity [2]: Non-Toxic
Activity [3]: Active
Activity [4]: Non-Toxic
Activity [5]: Active
Activity [6]: 46.2%
Activity [7]: 15.4%
Activity [9]: Active
Activity [10]: Active
Activity [11]: Active
Activity [12]: 38.5%
Activity [13]: Active
Activity [17]: Active
Activity [18]: Active
Activity [24]: Active
